PubChem BioAssay
Inconclusive results are not listed.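 How the source made its calls, unless noted: active means inhibition over a set limit, the all-compound mean plus 3 SD, in both replicate runs; inconclusive means over that limit in just one replicate run; inactive means at or under that limit in both runs.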

Columns and labels:
[1] = S. cerevisiae growth inhibition in permissive medium (OD615), pilot counter-assay for S. cerevisiae lifespan shortening project, permissive growth control (AID 705;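 active means growth inhibition above 25% in both replicates, a cutoff set 3 SD above the mean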); settings: OD615, 24 h, at 10 µM, active compounds read high
Summary of the method: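 System: S. cerevisiae with engineered DeaD lifespan system. Medium: SC raffinose/galactose permissive medium. Doses: single compound dose of 10 µM, 0.25% DMSO final. Schedule: 24 h exposure, 30 °C. Measured by: OD615 turbidity read. Read-out: growth inhibition.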

[2] = S. cerevisiae growth inhibition in restrictive medium, OD615, pilot screen, restrictive growth control, yeast lifespan reduction project (AID 706;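 active means growth inhibition above a set limit, 3 SD over mean compound inhibition, in both replicates, cut at about 43% in these data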;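 further: modified DeaD lifespan yeast strain shifted to restrictive glucose medium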); settings: OD615, 48 h, at 10 µM, active compounds read high
Summary of the method: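 Assay system – genetically modified Saccharomyces cerevisiae, DeaD replicative lifespan assay strain · Medium – CSMM-D glucose medium · Doses – 10 µM compound, 0.25% DMSO · Times – 4 h pre-incubation, 48 h exposure at 30 °C · Signal – optical density at 615 nm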

[3] = doxorubicin toxicity protection in MRP-1 cells – H69AR cells, CellTiter-Glo, duplicate, MRP-1 activator project, pilot screen (AID 807;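 active means viability increase at or above a cutoff of the median across tested compounds plus 3 SD, cut at about 8.5% in these data, passing the limit was not always enough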;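 further: compound pretreatment 18-22 h then 72 h combined with doxorubicin; 0% = doxorubicin alone and 100% = vehicle without doxorubicin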); settings: H69AR viability with doxorubicin, CellTiter-Glo luminescence; at 10 µM; active compounds read high
[4] = viability of HCT116 without oncogenic beta-catenin – human colon tumor cells, pilot screen (AID 823;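 active means cell viability at or below a set limit in both duplicate runs, the limit being the all-compound median minus 4 SD, cut at about 23% in these data, passing the limit was not always enough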;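 further: 0% = wells killed by 20 µM Hyamine and 100% = untreated DMSO cell wells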); settings: HCT116 beta-catenin knockout viability, CellTiter-Glo, 60 h; at 10 µM; active compounds read low
[5] = viability of PTEN-null HCT116 cells – cell-based, HCT116 clonal line, CellTiter-Glo, pilot screen (AID 824;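 active means viability at or below 27.92% in each of two runs, the all-compound median minus 4 SD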;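 further: 0% = 20 µM Hyamine control and 100% = vehicle cell control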); settings: HCT116 PTEN-deleted viability, 60 h, at 10 µM, active compounds read low
[6] = RAM pathway blockade in budding yeast – dse1pr::URA3 reporter, 5-FOA selection, pilot screen (AID 869);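 further: 0% = DMSO wells with no growth and 100% = 10 µM 1-NA-PP1 with full growth; RAM network block rescues cells from 5-FOA so hits raise OD615 growth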; settings: S. cerevisiae dse1pr::URA3 5-FOA growth, OD615, 2 d; at 10 µM; active compounds read high; strain carries analog-sensitive mutant Cbk1 kinase
[7] = RAM signaling pathway blockade in yeast – S. cerevisiae, Pdr1DBD-CYC8 efflux-inhibited sensitized strain, primary screen (AID 1298;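 active means RAM network inhibition above 8.4% in each of two replicates, 3 SD over the compound average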;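 further: 0% = DMSO untreated cells without growth and 100% = 10 µM 1-NA-PP1 full growth; higher means more yeast growth rescued from 5-FOA killing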); settings: S. cerevisiae cbk1-as DSE1-URA3 strain, 5-FOA growth OD615, 2 d; at 50 µM; active compounds read high

O=C(NCCC1=CCCCC1)C1CCCN(S(=O)(=O)c2cccnc2)C1 (stereo not given)
inactive: growth inhibition [1] -1.48% | growth inhibition [2] 3.42% | viability increase [3] 0.1% | viability [4] 95.8% | viability [5] 101% | inhibition [6] 1.75% | RAM network inhibition [7] 1.4%

CCOc1ccc(-n2c(Cc3cc(=O)[nH]c(=O)[nH]3)nnc2SCC(=O)OC)cc1
inactive: growth inhibition [1] -2.32% | growth inhibition [2] 3.42% | viability increase [3] 1.38% | viability [4] 104% | viability [5] 97.3% | inhibition [6] 2.62% | RAM network inhibition [7] 0.78%

Cn1c(Cn2c(=O)sc3ccccc32)nnc1SCC(=O)NCc1ccccc1
inactive: growth inhibition [1] -10.1% | growth inhibition [2] -7.48% | viability increase [3] -0.73% | viability [4] 99% | viability [5] 102% | inhibition [6] 3.87% | RAM network inhibition [7] 4.44%

CCOc1ccc(OCC)c(NC(=O)CN2CCC(NC(=O)c3cccc(F)c3)CC2)c1
inactive: growth inhibition [1] -3.75% | growth inhibition [2] -12.3% | viability increase [3] -4.87% | viability [4] 77.5% | viability [5] 78.7% | inhibition [6] 2.31% | RAM network inhibition [7] 5.19%

O=C(O)CCCC(=O)N1CCN(c2nc(-c3ccccc3)c3ccccc3n2)CC1
inactive: growth inhibition [1] -9.64% | growth inhibition [2] -6.36% | viability increase [3] -1.22% | viability [4] 102% | viability [5] 93% | inhibition [6] 0.83% | RAM network inhibition [7] 4.79%

CCCn1c(CN2CCN(C(=O)OCC)CC2)nc2c1c(=O)n(C)c(=O)n2C
inactive: growth inhibition [1] -3.08% | growth inhibition [2] 1.72% | viability increase [3] -2.59% | viability [4] 92.3% | viability [5] 86.5% | inhibition [6] 0.325% | RAM network inhibition [7] 2.5%

Cc1ccc2oc(=O)c3cc(C(=O)N4CCN(c5ncccn5)CC4)sc3c2c1
inactive: growth inhibition [1] -7.63% | growth inhibition [2] -1.9% | viability increase [3] -3.11% | viability [4] 107% | viability [5] 98.1% | inhibition [6] 1.62% | RAM network inhibition [7] 2.64%

O=C1CN(C(=O)c2ccc(Br)o2)C(c2ccccc2)c2cc(F)ccc2N1 (stereo not given)
inactive: growth inhibition [1] -12.5% | growth inhibition [2] -28% | viability increase [3] -5.91% | viability [4] 84.9% | viability [5] 78.7% | inhibition [6] 1.08% | RAM network inhibition [7] 2.36%

COc1ccc(C2C/C(=N\O)C(C)(C)O2)cc1 (stereo not given)
inactive: growth inhibition [1] -16.5% | growth inhibition [2] -4.77% | viability increase [3] -0.83% | viability [4] 97.1% | viability [5] 93.7% | inhibition [6] 1.06% | RAM network inhibition [7] 3.9%

CC(C)(C)c1ccc(S(=O)(=O)N2CCCCC2C(=O)NCc2ccccn2)cc1 (stereo not given)
inactive: growth inhibition [1] -24.9% | growth inhibition [2] -29% | viability increase [3] -2.34% | viability [4] 93% | viability [5] 84.6% | inhibition [6] 0.13% | RAM network inhibition [7] 5.71%

CCCc1cc(C(=O)Nc2sc3c(c2C(=O)OCC)CCCC3)no1
inactive: growth inhibition [1] -19% | growth inhibition [2] -10.2% | viability increase [3] 1.82% | viability [4] 104% | viability [5] 99.5% | inhibition [6] 3.09% | RAM network inhibition [7] 3.28%

CCCn1c(CN2CCCCC2C)nc2c1c(=O)n(C)c(=O)n2C (stereo not given)
inactive: growth inhibition [1] -7.96% | growth inhibition [2] -3.75% | viability increase [3] -0.39% | viability [4] 88.7% | viability [5] 83.9% | inhibition [6] 1.64% | RAM network inhibition [7] 8.45%

COCCNC(=O)Cn1cc2c(n1)CCC(C)C2 (stereo not given)
inactive: growth inhibition [1] -12.9% | growth inhibition [2] -0.165% | viability increase [3] 0.11% | viability [4] 104% | viability [5] 93.9% | inhibition [6] 2.06% | RAM network inhibition [7] 1.1%

CCOc1ccccc1N(CC(=O)Nc1ccccc1C(=O)O)S(C)(=O)=O
inactive: growth inhibition [1] -15.5% | growth inhibition [2] -9.54% | viability increase [3] 0.9% | viability [4] 97.5% | viability [5] 85.1% | inhibition [6] 0.11% | RAM network inhibition [7] 5.86%

Fc1cccc(CSc2nc3ccncc3[nH]2)c1
inactive: growth inhibition [1] -13.4% | growth inhibition [2] -9.72% | viability increase [3] -0.81% | viability [4] 94.9% | viability [5] 79.7% | inhibition [6] 1.6% | RAM network inhibition [7] 7.53%

CC(=O)c1ccc(OCC(C)C)c(CC(C(N)=O)C(N)=O)c1
inactive: growth inhibition [1] 1.42% | growth inhibition [2] -5.6% | viability increase [3] -1.7% | viability [4] 108% | viability [5] 96.1% | inhibition [6] 1.66% | RAM network inhibition [7] -0.2%

Cc1n[nH]c(C)c1S(=O)(=O)N(CC(=O)Nc1ccc2c(c1)OCCO2)c1ccc(C(C)C)cc1
inactive: growth inhibition [1] 2.8% | growth inhibition [2] 2.67% | viability increase [3] -5.15% | viability [4] 68.1% | viability [5] 63% | inhibition [6] -0.49% | RAM network inhibition [7] 3.78%

Cc1c(Cl)cccc1NC(=O)CN1C(=O)CSc2ncccc21
inactive: growth inhibition [1] -2.14% | growth inhibition [2] -0.53% | viability increase [3] -1.13% | viability [4] 97.6% | viability [5] 89.5% | inhibition [6] -0.01% | RAM network inhibition [7] -0.13%

COc1cc(NC(=O)Cn2ncc3c2-c2ccccc2OC3)cc(OC)c1OC
inactive: growth inhibition [1] -6.13% | growth inhibition [2] 6.98% | viability increase [3] -3.04% | viability [4] 86.6% | viability [5] 83.5% | inhibition [6] 2.05% | RAM network inhibition [7] 2.19%

COc1ccc(C(=O)NCc2cn3ccsc3n2)cc1OC
inactive: growth inhibition [1] -9.73% | growth inhibition [2] -1.42% | viability increase [3] -1.54% | viability [4] 105% | viability [5] 94.6% | inhibition [6] 2.29% | RAM network inhibition [7] 2.63%

O=C(Cn1nc(-c2ccc(Cl)cc2)ccc1=O)NCC1CCCO1 (stereo not given)
inactive: growth inhibition [1] -1.09% | growth inhibition [2] -10.1% | viability increase [3] -1.53% | viability [4] 92.5% | viability [5] 93.8% | inhibition [6] 1.24% | RAM network inhibition [7] 7.63%

Cc1ccnc(N2C(=O)c3ccccc3C2Nc2ccc3c(c2)OCCO3)c1 (stereo not given)
inactive: growth inhibition [1] -12.4% | growth inhibition [2] 3.42% | viability increase [3] 1.16% | viability [4] 99.7% | viability [5] 90.1% | inhibition [6] 0.135% | RAM network inhibition [7] 3.93%

NC(=O)NC1CCCc2c1[nH]c1ccc(Cl)cc21 (stereo not given)
inactive: growth inhibition [1] 1.64% | growth inhibition [2] 3.78% | viability increase [3] 0.04% | viability [4] 89.9% | viability [5] 87.3% | inhibition [6] 1.15% | RAM network inhibition [7] 0.26%

COc1ccc(C(=O)OCCN2C(=O)c3ccccc3C2=O)cc1
inactive: growth inhibition [1] -3.96% | growth inhibition [2] -5.23% | viability increase [3] -0.3% | viability [4] 100% | viability [5] 93.7% | inhibition [6] 0.645% | RAM network inhibition [7] 7.05%

Cc1nn(C)cc1CN(C)C(=O)c1sc2cccc(Cl)c2c1Cl
inactive: growth inhibition [1] -4.77% | growth inhibition [2] 5.83% | viability increase [3] 0.61% | viability [4] 84.1% | viability [5] 82.1% | inhibition [6] -0.12% | RAM network inhibition [7] 3.58%
